# “Also recorded” adds a separate entry of the source. No end group written: not given here.
# How the values were obtained:
# [1] = test system: human granulocyte binding to inflamed synovial vessels; test: Granulocyte binding to vessels in inflamed synovia; assay type: cell-based; settings: TNF-α 200 U/mL, 2 h; granulocytes from three donors
# Outline: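 Percoll-purified granulocytes from three donors were incubated 2 h with TNF-α (200 U/mL) or left untreated. They were then pre-treated 30 min with anti-Siglec-9 or control antibodies. Cells were bound to frozen sections of inflamed human synovium under rotation for 30 min, then glutaraldehyde-fixed. Vessel-bound cells were counted and expressed as % of control-mAb binding (100%), mean ± SEM.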
# [2] = test system: Siglec-9 expression on granulocytes; test: Induction of Siglec-9 expression on granulocytes; assay type: cell-based, human; settings: FMLP 0.5 and 5 μg/mL, FACS, MFI, n = 4; for Siglec-9 up-regulation on granulocytes, 2 h: TNF-α 10 and 200 U/mL, LPS 10 and 100 ng/mL
# Outline: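 Leukocytes from four healthy volunteers were prepared by red-cell lysis of whole blood. Treatments were FMLP (0.5 or 5 μg/mL, 5 min or 2 h), TNF-α (10 or 200 U/mL, 2 h) or LPS (10 or 100 ng/mL, 2 h); untreated cells were controls. Cells were stained with anti-Siglec-9 mAb (3G6 as control), then Alexa546 anti-mouse IgG. Granulocytes were gated by FITC-anti-CD66b and read by flow cytometry as MFI minus control-antibody MFI, mean ± SEM.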
# [3] = test system: recombinant or affinity purified human VAP-1; test: Surface plasmon resonance; assay type: binding
# [4] = target: Vascular Adhesion Protein-1 (VAP-1), human, recombinant (human) (UniProt Q16853); test: SPR
# [5] = test system: site of inflammation (VAP-1); test: PET imaging, rats with turpentine-induced sterile inflammation; assay type: in vivo, rat (Sprague-Dawley)
# Outline: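 Sprague-Dawley rats received turpentine oil s.c. in the upper neck, and 24 h later 68Ga-labelled DOTA test peptide i.v. (18.4 ± 3.1 MBq). A 60 min list-mode PET scan was reconstructed by OSEM3D, with blood sampled during imaging. ROIs covered inflammation, muscle, organs and bladder. SUV was ROI concentration divided by injected activity per body weight, corrected for tail residue. Excised organs were then gamma-counted as SUV; three animals.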
# [6] = test system: VAP-1 (wild type mice bearing melanoma xenografts); assay type: in vivo, mouse
# Outline: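 Wild-type mice received B16 melanoma cells in the neck area and were used 11 days later. 68Ga-DOTA-peptide was injected i.v., then dynamic PET ran 60 min (OSEM2D reconstruction). SUV is ROI radioactivity concentration divided by injected activity per body weight, corrected for tail residue. A separate group got 500-fold molar excess of unlabeled peptide co-injected. Blood, urine and organs were then excised, weighed and gamma-counted.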
# [7] = test system: VAP-1 negative knockout mice bearing melanoma xenografts; assay type: in vivo, mouse; settings: KO 60 min; i.v.; ex vivo; mean ± SD, n = 2
# Outline: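 VAP-1 knockout mice received B16 melanoma cells in the neck area and were used 11 days later. 68Ga-DOTA-Siglec-9 peptide was given i.v. (7.8 ± 2.3 MBq, as stated for tumor-bearing mice). Blood, urine and organs were excised, weighed and gamma-counted. Uptake is given as SUV: tissue radioactivity concentration divided by injected radioactivity per body weight.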
# human VAP-1 (KOTG mice) = assay type: in vivo, human (transgene in mouse)
# Outline: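 Ear inflammation was induced with 4 drops of 5% (w/v) DNCB in acetone on the right ear, one day before imaging. Mice were VAP-1 KO, or KOTG (mouse VAP-1-deficient, with human VAP-1 on endothelium under the Tie-1 promoter). 68Ga-DOTA-peptide was given i.v. (KO 7.4 ± 1.8, KOTG 7.5 ± 3.0 MBq). Dynamic PET ran 30 min (OSEM2D), read as SUV, and was checked by ex vivo gamma counting of excised tissues.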
# VAP-1 in melanoma tumor = test: Digital autoradiography of tumor cryosections; assay type: in vivo, mouse; settings: i.v. 3.0 ± 0.4 MBq, 15 min
# Outline: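 B16 melanoma cells were inoculated abdominally, and mice were used 11 days later. Mice received 68Ga-labelled DOTA test peptide i.v. (3.0 ± 0.4 MBq) and were killed after 15 min. Tumour cryosections went to digital autoradiography as PSL/mm2. ROIs covered VAP-1-positive and VAP-1-negative areas, set by anti-mouse VAP-1 staining of adjacent sections. Background was subtracted and values normalised to muscle; four mice, mean ± SD.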
# VAP-1 = settings: tyrosine 471 of VAP-1 and Arg293 in Siglec-10; ref [6]; cited from earlier work
# mouse VAP-1 = test: Adhesion of CHO-Siglec-E cells to CHO cells transfected with mouse VAP-1; assay type: cell-based; settings: CHO-Siglec-E or mock; Supplemental Figure 1
# Outline: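 CHO cells expressing mouse VAP-1, or mock CHO, were grown to confluence in 96-well plates and blocked with PBS/1% BSA. CFSE-labelled CHO-Siglec-E cells (2 × 10^5) were added for 30 min at 37°C. After nine washes, adherence was read by fluorometer, and the wells were imaged by microscope.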
# [8] = WT 60 min, i.v., ex vivo, mean ± SD, n = 3
# Chain of UniProt Q16853 (Q16853 whole entry): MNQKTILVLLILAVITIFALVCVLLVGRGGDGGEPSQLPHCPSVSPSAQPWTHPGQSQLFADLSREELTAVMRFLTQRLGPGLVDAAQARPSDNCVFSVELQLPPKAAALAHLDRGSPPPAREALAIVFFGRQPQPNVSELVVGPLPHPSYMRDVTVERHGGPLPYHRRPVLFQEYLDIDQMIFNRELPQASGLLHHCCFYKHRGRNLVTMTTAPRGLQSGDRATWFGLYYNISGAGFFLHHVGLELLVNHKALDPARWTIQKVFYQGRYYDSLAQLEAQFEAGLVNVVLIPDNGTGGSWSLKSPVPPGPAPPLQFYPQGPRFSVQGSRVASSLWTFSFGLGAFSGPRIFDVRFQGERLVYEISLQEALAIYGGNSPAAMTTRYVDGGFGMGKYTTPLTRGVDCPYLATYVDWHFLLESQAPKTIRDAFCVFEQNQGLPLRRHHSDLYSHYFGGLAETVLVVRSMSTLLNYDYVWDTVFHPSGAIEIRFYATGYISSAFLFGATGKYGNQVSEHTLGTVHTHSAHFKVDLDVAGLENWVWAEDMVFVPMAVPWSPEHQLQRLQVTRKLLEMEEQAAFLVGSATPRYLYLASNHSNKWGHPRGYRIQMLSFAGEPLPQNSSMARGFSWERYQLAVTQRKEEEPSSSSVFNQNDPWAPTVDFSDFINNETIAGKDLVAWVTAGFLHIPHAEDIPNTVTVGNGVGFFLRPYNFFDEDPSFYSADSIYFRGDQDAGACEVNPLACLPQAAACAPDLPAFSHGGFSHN
molecule,measurement,setting,value
tumor necrosis factor-α [TNF-α],granulocyte binding to inflamed synovial vasculature after TNF-α,[1],significantly increased granulocyte binding to synovial vasculature
same,"Siglec-9 up-regulation on granulocytes, 2 h",[2],significant up-regulation of Siglec-9 after 2 h
CARLSLSWRGLTLCPS [wild type peptide],binding to recombinant VAP-1 (SPR),"[3]; Biacore X, CM5 chip, immobilized VAP-1, wild type peptide at 0-400 μM",bound to recombinant VAP-1
formyl-methyl-leucine-phenylalanine [FMLP],"Siglec-9 up-regulation on granulocytes, 2 h",[2],further up-regulation was seen after 2 h; also recorded: roughly two-fold after 2 h
same,"Siglec-9 up-regulation on granulocytes, 5 min",[2]; 5 min,slightly up-regulated Siglec-9 expression already after 5 min; also recorded: slight up-regulation was already seen after 5 min
cyclic Siglec-9-like peptide without Arg284 (P1_noArg284) (from UniProt Q9Y336 283-297),percent reduction of binding against the wild type peptide,[4],66%
"mutated Siglec-9 peptide: mutated Siglec-9 peptide, in which both arginines were mutated to alanines (CAALSLSWAGLTLCPS; also: cyclic peptide, ring type not given here)","binding to recombinant VAP-1 (SPR), double arginine mutant","[3]; both arginines mutated to alanines, data not shown",failed to bind recombinant VAP-1
cyclic Siglec-9-like peptide without Arg290 (P1_noArg290) (from UniProt Q9Y336 283-297),percent reduction of binding against the wild type peptide,[4],42%
lipopolysaccharide [LPS],"Siglec-9 up-regulation on granulocytes, 2 h",[2],significant up-regulation of Siglec-9 after 2 h
CARLSLSWRGLTLCPSK [^68Ga-DOTA-peptide],accumulation at sites of inflammation vs muscle (PET),"[5]; i.v. 18.4 ± 3.1 MBq, 5-10 min, 24 h after turpentine, rat",quickly and preferentially accumulated at the sites of inflammation (5-10 min) in comparison to the muscle; also recorded: clearly seen at the site of inflammation (I) but not in the surrounding muscle
same,elimination route,"[5]; i.v., PET",eliminated rapidly via kidneys to the urinary bladder
same,"uptake in kidney (SUV), WT",[6]; [8],5.10 ± 0.86 standardized uptake values
same,"uptake in liver (SUV), WT",[6]; [8],1.82 ± 0.25 standardized uptake values
same,"uptake in lung (SUV), WT",[6]; [8],0.69 ± 0.21 standardized uptake values
same,"uptake in muscle (SUV), WT",[6]; [8],0.21 ± 0.07 standardized uptake values
same,"uptake in small intestine (SUV), WT",[6]; [8],0.59 ± 0.16 standardized uptake values
same,"uptake in tumour (SUV), WT",[6]; [8],0.56 ± 0.12 standardized uptake values
same,accumulation at tumor site (PET),"[6]; i.v. 7.8 ± 2.3 MBq, B16 melanoma, wild type mice",accumulated at the tumor site
same,"uptake in blood (SUV), KO",[7],0.25 ± 0.01 standardized uptake values
same,"uptake in kidney (SUV), KO",[7],7.78 ± 1.47 standardized uptake values
same,"uptake in liver (SUV), KO",[7],0.97 ± 0.07 standardized uptake values
same,"uptake in muscle (SUV), KO",[7],0.04 ± 0.01 standardized uptake values
same,"uptake in small intestine (SUV), KO",[7],0.08 ± 0.01 standardized uptake values
same,"uptake in tumour (SUV), KO",[7],0.20 ± 0.02 standardized uptake values
same,detection of inflammation in the mouse (PET),"human VAP-1 (KOTG mice); DNCB ear skin inflammation, Supplemental Figure 2",able to detect inflammation in the mouse
same,"signals in many organs, KOTG vs KO mice","human VAP-1 (KOTG mice); i.v. 7.5 ± 3.0 MBq (KOTG), 7.4 ± 1.8 MBq (KO), Supplemental Table 2",detects human VAP-1 in many organs realized as higher signals than in KO mice
same,distribution of radioactivity within tumor,VAP-1 in melanoma tumor,radioactivity concentrated in the periphery of the tumor
"Siglec-10: lymphocyte ligand for VAP-1 (protein, UniProt Q96LC7 17-697, looked up) Sialic acid-binding Ig-like …: MDGRFWIRVQESVMVPEGLCISVPCSFSYPRQDWTGSTPAYGYWFKAVTETTKGAPVATNHQSREVEMSTRGRFQLTGDPAKGNCSLVIRDAQMQDESQYFFRVERGSYVRYNFMNDGFFLKVTALTQKPDVYIPETLEPGQPVTVICVFNWAFEECPPPSFSWTGAALSSQGTKPTTSHFSVLSFTPRPQDHNTDLTCHVDFSRKGVSAQRTVRLRVAYAPRDLVISISRDNTPALEPQPQGNVPYLEAQKGQFLRLLCAADSQPPATLSWVLQNRVLSSSHPWGPRPLGLELPGVKAGDSGRYTCRAENRLGSQQRALDLSVQYPPENLRVMVSQANRTVLENLGNGTSLPVLEGQSLCLVCVTHSSPPARLSWTQRGQVLSPSQPSDPGVLELPRVQVEHEGEFTCHARHPLGSQHVSLSLSVHYSPKLLGPSCSWEAEGLHCSCSSQASPAPSLRWWLGEELLEGNSSQDSFEVTPSSAGPWANSSLSLHGGLSSGLRLRCEAWNVHGAQSGSILQLPDKKGLISTAFSNGAFLGIGITALLFLCLALIIMKILPKRRTQTETPRPRFSRHSTILDYINVVPTAGPLAQKRNQKATPNSPRTPLPPGAPSPESKKNQKKQYQLPSFPEPKSSTQAPESQESQEELHYATLNFPGVRPRPEARMPKGTQADYAEVKFQ",dependence of Siglec-10/VAP-1 interaction on enzymatic activity,VAP-1,completely dependent on the enzymatic activity of VAP-1
"Siglec-E: mouse molecule corresponding to human Siglec-9, expressed on CHO cells (protein) QNPQEVFTLNVERKVVVQEGLCVLVPCNFSYLKKRLTDWTDSDPVHGFWYREGTDRRKDSIVATNNPIRKAVKETRNRFFLLGDPWRNDCSLNIREIRKKDAGLYFFRLERGKTKYNYMWDKMTLVVTALTNTPQILLPETLEAGHPSNLTCSVPWDCGWTAPPIFSWTGTSVSFLSTNTTGSSVLTITPQPQDHGTNLTCQVTLPGTNVSTRMTIRLNVSYAPKNLTVTIYQGADSVSTILKNGSSLPISEGQSLRLICSTDSYPPANLSWSWDNLTLCPSKLSKPGLLELFPVHLKHGGVYTCQAQHALGSQHISLSLSPQSSATLSEMMMGTFVGSGVTALLFLSVCILLLAVRSYRRKPARPAVVAPHPDALKVSVSQNPLVESQADDSSEPLPSILEAAPSSTEEEIHYATLSFHEMKPMNLWGQQDTTTEYSEIKFPQRTAWP",adhesion of Siglec-E cells to mouse VAP-1 cells,mouse VAP-1,no VAP-1-Siglec-E mediated adhesion was detected

# Source: PMC3833035 (Blood, 2011)
